In ChEMBL document CHEMBL2331214, “Structure-Based Design and Synthesis of an HIV-1 Entry Inhibitor Exploiting X-Ray and Thermodynamic Characterization” (ACS Med Chem Lett, 2013):

Tested on: Human immunodeficiency virus 1
Test: Antiviral activity against 0.01 to 0.1 MOI HIV1 Env-pseudovirus Clade C infected in human TZM-bl cells after 30 mins by luciferase assay
Format: functional, organism-based
Conditions: Human immunodeficiency virus 1, Clade C, 0.5 h
Outline: (§1)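 Neutralization breadth is tested against a panel of 42 diverse Tier 2 clade B and C Env-pseudoviruses. IC50 values are summarized as geometric mean titers for the sensitive strains.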

Compound	IC50
N=C(N)NC[C@H]1Cc2ccccc2[C@@H]1NC(=O)C(=O)Nc1ccc(Cl)c(F)c1.O=CO	14 µM

Tested on: Human immunodeficiency virus 1
Test: Antiviral activity against 0.01 to 0.1 MOI HIV1 Env-pseudovirus Clade B infected in human TZM-bl cells after 30 mins by luciferase assay
Format: functional, organism-based
Conditions: Human immunodeficiency virus 1, Clade B, 0.5 h
Outline: as §1

Compound	IC50
N=C(N)NC[C@H]1Cc2ccccc2[C@@H]1NC(=O)C(=O)Nc1ccc(Cl)c(F)c1.O=CO	1.7 µM

Tested on: Human immunodeficiency virus 1
Test: Activation of HIV1 isolate YU2 infectivity in CD4 negative dog CF2Th cells expressing CCR5 by luciferase reporter gene assay relative to TS-2-224
Format: organism-based
Conditions: human immunodeficiency virus 1, cf2th

Compound	fold change (FC)
N=C(N)N[C@H]1Cc2ccccc2[C@@H]1NC(=O)C(=O)Nc1ccc(Cl)c(F)c1.O=CO	0.1
N=C(N)N[C@@H]1Cc2ccccc2[C@H]1NC(=O)C(=O)Nc1ccc(Cl)c(F)c1.O=CO	0

Target: not listed separately
Test: Binding affinity to HIV1 full length gp120 by isothermal titration calorimetric assay
Parameters: species or system Human immunodeficiency virus 1
Conditions: not given
Outline: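 ITC titration of full-length monomeric gp120 with ligand at 25 °C.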

Compound	Kd
N=C(N)NCC[C@H]1Cc2ccccc2[C@@H]1NC(=O)C(=O)Nc1ccc(Cl)c(F)c1.O=CO	0.34 µM
N=C(N)N[C@H]1Cc2ccccc2[C@@H]1NC(=O)C(=O)Nc1ccc(Cl)c(F)c1.O=CO	0.25 µM
N=C(N)NC[C@@H]1Cc2ccccc2[C@H]1NC(=O)C(=O)Nc1ccc(Cl)c(F)c1.O=CO	6.2 µM
N=C(N)NCC[C@@H]1Cc2ccccc2[C@H]1NC(=O)C(=O)Nc1ccc(Cl)c(F)c1.O=CO	2 µM
N=C(N)N[C@@H]1Cc2ccccc2[C@H]1NC(=O)C(=O)Nc1ccc(Cl)c(F)c1.O=CO	0.3 µM
N=C(N)NC[C@H]1Cc2ccccc2[C@@H]1NC(=O)C(=O)Nc1ccc(Cl)c(F)c1.O=CO	0.11 µM

Tested on: Human immunodeficiency virus 1
Test: Activation of HIV1 isolate YU2 infectivity in CD4 negative dog CF2Th cells expressing CCR5 by luciferase reporter gene assay relative to NBD556
Format: organism-based
Conditions: human immunodeficiency virus 1, cf2th
Outline: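 HIV-1 YU2 infection of CD4-negative Cf2Th-CCR5 cells; relative activation of viral infectivity is normalized to the reference CD4-mimetic agonist.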

Compound	fold change (FC)
N=C(N)NCC[C@H]1Cc2ccccc2[C@@H]1NC(=O)C(=O)Nc1ccc(Cl)c(F)c1.O=CO	0.17
N=C(N)NC[C@@H]1Cc2ccccc2[C@H]1NC(=O)C(=O)Nc1ccc(Cl)c(F)c1.O=CO	0.11
N=C(N)NCC[C@@H]1Cc2ccccc2[C@H]1NC(=O)C(=O)Nc1ccc(Cl)c(F)c1.O=CO	0
N=C(N)NC[C@H]1Cc2ccccc2[C@@H]1NC(=O)C(=O)Nc1ccc(Cl)c(F)c1.O=CO	0

Tested on: not listed separately
Test: Inhibition of AMLV gp120 binding to human CD4 expressed in canine CF2Th cells coexpressing CCR5 after 2 to 4 hrs by luciferase reporter gene assay
Format: cell-based, Amphotropic murine leukemia virus
Conditions: not given

Compound	IC50
N=C(N)NCC[C@H]1Cc2ccccc2[C@@H]1NC(=O)C(=O)Nc1ccc(Cl)c(F)c1.O=CO	> 100 µM
N=C(N)N[C@H]1Cc2ccccc2[C@@H]1NC(=O)C(=O)Nc1ccc(Cl)c(F)c1.O=CO	> 100 µM
N=C(N)NC[C@@H]1Cc2ccccc2[C@H]1NC(=O)C(=O)Nc1ccc(Cl)c(F)c1.O=CO	> 100 µM
N=C(N)NCC[C@@H]1Cc2ccccc2[C@H]1NC(=O)C(=O)Nc1ccc(Cl)c(F)c1.O=CO	> 100 µM
N=C(N)N[C@@H]1Cc2ccccc2[C@H]1NC(=O)C(=O)Nc1ccc(Cl)c(F)c1.O=CO	> 100 µM
N=C(N)NC[C@H]1Cc2ccccc2[C@@H]1NC(=O)C(=O)Nc1ccc(Cl)c(F)c1.O=CO	> 100 µM

Tested on: not listed separately
Test: Inhibition of HIV1 isolate YU2 gp120 binding to human CD4 expressed in dog CF2Th cells coexpressing CCR5 after 2 to 4 hrs by luciferase reporter gene assay
Format: cell-based, Human immunodeficiency virus type 1 (isolate YU2)
Conditions: not given
Outline: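 HIV-1 YU2 infection of Cf2Th cells expressing CD4 and CCR5; the IC50 is for inhibition of viral entry.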

Compound	IC50
N=C(N)NCC[C@H]1Cc2ccccc2[C@@H]1NC(=O)C(=O)Nc1ccc(Cl)c(F)c1.O=CO	28.2 µM
N=C(N)N[C@H]1Cc2ccccc2[C@@H]1NC(=O)C(=O)Nc1ccc(Cl)c(F)c1.O=CO	22.9 µM
N=C(N)NC[C@@H]1Cc2ccccc2[C@H]1NC(=O)C(=O)Nc1ccc(Cl)c(F)c1.O=CO	37.9 µM
N=C(N)NCC[C@@H]1Cc2ccccc2[C@H]1NC(=O)C(=O)Nc1ccc(Cl)c(F)c1.O=CO	68.5 µM
N=C(N)NCC1Cc2ccccc2C1NC(=O)C(=O)Nc1ccc(Cl)c(F)c1 (racemic)	10.3 µM
N=C(N)N[C@@H]1Cc2ccccc2[C@H]1NC(=O)C(=O)Nc1ccc(Cl)c(F)c1.O=CO	21.3 µM
N=C(N)NC[C@H]1Cc2ccccc2[C@@H]1NC(=O)C(=O)Nc1ccc(Cl)c(F)c1.O=CO	2.3 µM
